Bioassay records (PubChem BioAssay)
Sampled rows, rich in hits. Any-hit rate of the full collection: about 2.6%.
RAD54 branch = RAD54 (human) branch migration inhibition | Q92698 | RAD54 Holliday junction branch migration, FAM/BHQ fluorescence | inhibition, % at 10.4 µM | hit rate 0.14% among 360,000;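 active = mean normalized replicate activity at least 40 and at least half of replicates scoring 40 or more; inconclusive = only one of the two criteria met; inactive = mean below 40 and under half of replicates reaching 40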;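 also: inhibitors cause a drop in the FAM fluorescence signal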
RAD52 anneal inh = RAD52 (human) annealing inhibition | P43351 | inhibition, % at 18.7 µM | hit rate 0.46% among 360,000 | AID 651710 | recombinant RAD52 DNA annealing, FRET fluorescence;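 active = every replicate showing at least 50% inhibition; inconclusive = mean inhibition at least 50% but not in every replicate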
Ecoli rRNA inh = selective bacterial rRNA inhibition in E. coli; E. coli WT GFP vs humanized-ribosome RFP mutants, fluorescence, 24 h; hits give low values; DMSO median 0, no signal -100; GFP signal change (wild-type ribosome), % (concentration not given with the values); hit rate 1.6% among 350,000;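 active = significant combined selectivity score with lowered wild-type GFP, culture density cut under 30%, mutant RFP and density less affected; inactive = any of these conditions unmet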
GSIS activator = primary screen for activators of insulin secretion dependent on glucose, INS-1E cells, GLuc reporter luminescence | INS-1E GLuc reporter insulin secretion, 2-3 h | activation, % at 16.6 µM | hit rate 0.61% among 370,000;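 active = lowest replicate activation of at least 40%, so every replicate reaches that level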
E-selectin induc = E-selectin induction on HUVECs; hit rate 0.37% among 260,000; P16581; HUVEC E-selectin immunofluorescence imaging; normalized: neutral wells 0, TNF-alpha wells 100; activation, % at 7.58 µM;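 active = mean E-selectin-positive cell signal at least 10% of the positive control, reached in at least 60% of replicates, without over 20% cell loss; inconclusive = no rule given, readout overlaps actives, possibly toxicity-flagged; inactive = the rest, including those meeting only one limit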
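Material: HUVEC primary endothelial cells; Amount: 3,000 cells per well; Dosing: single concentration; Medium: EGM-2 growth medium on 0.1% gelatin-coated wells; Read-out basis: percent E-selectin-positive cells; Signal: immunofluorescence imaging; Control set: TNF-alpha, DMSO.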
MLL AF4-AF9 inh = MLL-AF4/AF9 protein interaction inhibition; hit rate 0.47% among 350,000; inhibition, % at 10 µM; AlphaScreen, biotin-AF4 peptide binding to FLAG-AF9;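 active = every replicate reaching a set inhibition limit, whatever the replicate mean, cut at about 25% in these data; inconclusive = mean inhibition reaches that limit but some replicates miss it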
Target sequence (P42568 whole entry, looked up): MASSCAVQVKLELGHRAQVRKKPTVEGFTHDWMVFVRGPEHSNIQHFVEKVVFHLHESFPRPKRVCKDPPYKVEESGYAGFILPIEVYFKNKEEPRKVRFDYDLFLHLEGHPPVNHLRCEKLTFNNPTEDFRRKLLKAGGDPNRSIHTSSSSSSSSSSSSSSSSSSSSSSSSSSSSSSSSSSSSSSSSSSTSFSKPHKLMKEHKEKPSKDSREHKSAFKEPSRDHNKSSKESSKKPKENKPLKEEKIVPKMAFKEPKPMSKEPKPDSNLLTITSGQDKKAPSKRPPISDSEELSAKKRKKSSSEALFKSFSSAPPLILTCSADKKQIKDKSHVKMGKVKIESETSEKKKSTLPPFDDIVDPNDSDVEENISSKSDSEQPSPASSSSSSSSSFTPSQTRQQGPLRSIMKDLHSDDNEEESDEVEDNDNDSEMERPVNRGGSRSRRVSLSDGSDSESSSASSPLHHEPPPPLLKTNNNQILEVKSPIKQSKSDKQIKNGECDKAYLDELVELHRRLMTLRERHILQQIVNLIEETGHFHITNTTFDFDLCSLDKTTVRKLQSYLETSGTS
Numbers stand for hits; ! = not confirmed by another sample.

COC(=O)c1ccc(-n2c(C)ccc2-c2ccccc2)cc1 was read as RAD54 branch inactive, RAD52 anneal inh inactive, Ecoli rRNA inh -22, GSIS activator inactive and MLL AF4-AF9 inh inactive.
Screening O=C(NC(=S)NN1CCCCC1c1cccnc1)c1ccc(Br)cc1 (centres undefined) returned RAD54 branch inactive, RAD52 anneal inh inactive, E-selectin induc inactive and MLL AF4-AF9 inh inactive.
`COc1ccc(/C=N/NC(=O)c2cccnc2)cc1CN1CCc2cc(OC)c(OC)cc2C1C` (centres undefined) gave RAD52 anneal inh inactive, Ecoli rRNA inh inactive, GSIS activator inactive and MLL AF4-AF9 inh inactive.
`C/C(=N/O)c1cccc(N2Cc3ccccc3C2)c1` gave RAD54 branch inactive, RAD52 anneal inh inactive, Ecoli rRNA inh inactive, GSIS activator inactive, E-selectin induc inactive and MLL AF4-AF9 inh inactive.
`COc1ccc(C=O)cc1COc1ccc([N+](=O)[O-])c(C)c1` gave RAD54 branch inactive, RAD52 anneal inh inactive, Ecoli rRNA inh inactive, GSIS activator inactive, E-selectin induc 368.5 and MLL AF4-AF9 inh inactive.
For O=C(O)C(=Cc1ccccc1)Cc1ccccc1 the results were RAD54 branch inactive, RAD52 anneal inh inactive, Ecoli rRNA inh inactive, GSIS activator 41.4, E-selectin induc inactive and MLL AF4-AF9 inh inactive.
`Cc1cc(C(=O)Nc2ccc3ccccc3c2)oc1C` gave RAD54 branch inactive, RAD52 anneal inh inactive, Ecoli rRNA inh inactive, GSIS activator inactive, E-selectin induc inactive and MLL AF4-AF9 inh inactive.
For CO[C@@H]1CN(C)C(=O)c2ccc(NC(=O)Cc3ccccc3)cc2OC[C@@H](C)N(C)C[C@@H]1C the results were RAD54 branch inactive, RAD52 anneal inh inactive, Ecoli rRNA inh inactive, GSIS activator inactive, E-selectin induc inactive and MLL AF4-AF9 inh inactive.
For C/C(=N\N=C1\NC(=O)C(Cc2ccccc2)S1)c1ccccc1 (centres undefined) the results were RAD52 anneal inh inactive, Ecoli rRNA inh -52, GSIS activator inactive, E-selectin induc inactive and MLL AF4-AF9 inh inactive.
COc1ccc(S(=O)(=O)N(C)C[C@H]2Oc3c(NC(=O)Nc4c(C)noc4C)cccc3C(=O)N([C@@H](C)CO)C[C@H]2C)cc1 was read as RAD54 branch inactive, RAD52 anneal inh inactive, Ecoli rRNA inh inactive, GSIS activator inactive, E-selectin induc 175! and MLL AF4-AF9 inh inactive.
CO[C@H]1CN(C)C(=O)c2ccc(NC(=O)c3cc(C)on3)cc2OC[C@H](C)N(C)C[C@@H]1C was read as RAD52 anneal inh inactive, Ecoli rRNA inh inactive, GSIS activator inactive, E-selectin induc inactive and MLL AF4-AF9 inh inactive.
`COc1ccc(CN(C)C[C@@H]2OCCCC[C@H](C)Oc3ccc(NS(=O)(=O)c4cn(C)cn4)cc3C(=O)N([C@@H](C)CO)C[C@H]2C)cc1` gave RAD54 branch inactive, RAD52 anneal inh inactive, Ecoli rRNA inh inactive, GSIS activator inactive, E-selectin induc inactive and MLL AF4-AF9 inh inactive.
`COc1ccc(S(=O)(=O)N(C)C[C@H]2OCCCC[C@H](C)Oc3ccc(NC(=O)Nc4cccc5ccccc45)cc3C(=O)N([C@@H](C)CO)C[C@@H]2C)cc1` gave RAD54 branch inactive, RAD52 anneal inh inactive, Ecoli rRNA inh inactive, GSIS activator inactive, E-selectin induc inactive and MLL AF4-AF9 inh inactive.
CCCNC(=O)Nc1ccc2c(c1)C(=O)N(C)C[C@@H](OC)[C@H](C)CN(Cc1ccccn1)[C@@H](C)CO2 was read as RAD54 branch inactive, Ecoli rRNA inh inactive, GSIS activator inactive and E-selectin induc inactive.
`Cc1ccc(-c2nnc3sc(-c4ccncc4)nn23)cc1` gave RAD54 branch inactive and GSIS activator 67.
For CN(C)c1ccc2nc3ccc(=O)cc-3sc2c1 the results were RAD54 branch inactive, RAD52 anneal inh inactive, Ecoli rRNA inh inactive, E-selectin induc inactive and MLL AF4-AF9 inh 66.
For CO[C@@H](CN(C)C(=O)c1ccc2c(c1)OCO2)[C@H](C)CN([C@H](C)CO)S(=O)(=O)c1ccc(C)cc1 the results were RAD54 branch inactive, RAD52 anneal inh inactive, Ecoli rRNA inh inactive, GSIS activator inactive, E-selectin induc inactive and MLL AF4-AF9 inh inactive.
C[C@@H]1CCCCO[C@H](CN(C)C)[C@@H](C)CN([C@H](C)CO)C(=O)c2cc(NC(=O)Nc3ccc(F)cc3)ccc2O1 was read as RAD54 branch inactive, RAD52 anneal inh inactive, Ecoli rRNA inh inactive, GSIS activator inactive, E-selectin induc inactive and MLL AF4-AF9 inh inactive.
`CCCNC(=O)N1CC2(CN(Cc3ccc(OC)cc3)C2)c2c(n(C)c3cc(OC)ccc23)[C@H]1CO` gave Ecoli rRNA inh inactive, GSIS activator inactive, E-selectin induc inactive and MLL AF4-AF9 inh 36.
Screening CCn1c(=S)sc2c(=O)n(-c3ccccc3)c(=S)[nH]c21 returned RAD52 anneal inh inactive, Ecoli rRNA inh -29.9, GSIS activator inactive, E-selectin induc inactive and MLL AF4-AF9 inh inactive.
`COc1ccc2c3c([nH]c2c1)[C@H](CO)N(Cc1ccncc1)CC31CN(CC2CCOCC2)C1` gave RAD52 anneal inh inactive, Ecoli rRNA inh inactive, GSIS activator inactive, E-selectin induc inactive and MLL AF4-AF9 inh inactive.
Screening CCN(CC)CCOC(=O)c1ccc([N+](=O)[O-])cc1 returned RAD52 anneal inh inactive, Ecoli rRNA inh inactive, GSIS activator inactive, E-selectin induc inactive and MLL AF4-AF9 inh inactive.
Screening Cc1cc(OCC(=O)N(C)Cc2ccccc2)ccc1Br returned RAD54 branch inactive, RAD52 anneal inh inactive, Ecoli rRNA inh inactive, GSIS activator inactive and MLL AF4-AF9 inh inactive.
`CC(C)NC(=O)N(C)C[C@H]1Oc2c(NC(=O)NC3CCCCC3)cccc2C(=O)N([C@@H](C)CO)C[C@H]1C` gave RAD54 branch inactive, RAD52 anneal inh inactive, Ecoli rRNA inh inactive, GSIS activator inactive, E-selectin induc inactive and MLL AF4-AF9 inh inactive.
Screening O=C1c2ccccc2C(c2nnnn2Cc2ccccc2)N1Cc1ccc2c(c1)OCO2 (centres undefined) returned RAD52 anneal inh inactive, Ecoli rRNA inh -27, GSIS activator inactive, E-selectin induc inactive and MLL AF4-AF9 inh inactive.
`CC(O)CN=c1cc(-c2ccccc2)oc2ccc(Cl)cc12` (centres undefined) gave RAD54 branch 67, RAD52 anneal inh inactive, Ecoli rRNA inh inactive and GSIS activator inactive.
O=C(NC1CCCCC1)C(c1ccc(F)cc1)N(Cc1ccccc1)C(=O)CN1C(=O)c2ccccc2S1(=O)=O (centres undefined) was read as RAD54 branch inactive and GSIS activator 111.
COc1ccc(NC(=O)Nc2ccc3c(c2)C(=O)N([C@H](C)CO)C[C@@H](C)[C@H](CN(C)S(=O)(=O)c2ccc(F)cc2)OCCCC[C@H](C)O3)cc1 was read as RAD54 branch inactive, RAD52 anneal inh inactive, Ecoli rRNA inh inactive, GSIS activator inactive and MLL AF4-AF9 inh inactive.
CC(C)(C)CC(C)(C)Nc1c(-c2ccc(O)cc2)nc2cnccn12 was read as RAD54 branch inactive, RAD52 anneal inh inactive, Ecoli rRNA inh -25 and GSIS activator inactive.
